Assay outcomes: PubChem BioAssay, Johns Hopkins Ion Channel Center
KCNQ1 block: inhibitors of human KCNQ1 channel, primary screen, cell-based, thallium flux, high-throughput; Potassium voltage-gated channel subfamily KQT member 1 (Homo sapiens), P51787; CHO-K1 KCNQ1, FluxOR thallium flux fluorescence; active compounds read high; B-score at 10 µM; 310,000 tested, 1.3% active;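 active = compounds whose thallium flux B-score, printed positive for inhibition, exceeds three library SD while starting fluorescence stays within three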;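 also: channel opened by potassium depolarization with thallium stimulus after 20 min compound exposure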
KCNQ1 pot: potentiators or activators of KCNQ1 channel, primary screen, cell-based, thallium flux, high-throughput; B-score at 10 µM; CHO-K1 KCNQ1, thallium flux FluxOR fluorescence; active compounds read high; Potassium voltage-gated channel subfamily KQT member 1 (Homo sapiens), P51787; 310,000 tested, 0.35% active; AID 2648, 2010;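 active = fluorescence ratio B-score, a plate-corrected score, at least three library SD, with initial intensity B-score within 5 SD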
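System: CHO-K1 cells stably expressing KCNQ1 / Medium: assay buffer for compound exposure, DMSO matched across wells / Reagent: thallium- and potassium-containing depolarizing buffer / Compound: one concentration, matched DMSO / Incubation: 20 min compound pretreatment at room temperature / Measured by: kinetic FluxOR fluorescence, 10 s baseline plus 110 s post-stimulus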
KCNK3 block: human KCNK3 channel inhibitors, primary screen, CHO cells, FluxOR thallium flux, B-score | FluxOR fluorescence; active compounds read low | B-score at 10 µM | 340,000 tested, 0.84% active;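 active = B-score under library mean minus 4 SD, starting fluorescence ratio at most library mean plus 5 SD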;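 also: more negative B-score means stronger inhibition of thallium flux through KCNK3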
hERG protect: hERG rescue from dofetilide block, primary screen, cell-based, CHO-hERG, FluxOR thallium flux, dofetilide IC70; Voltage-gated inwardly rectifying potassium channel KCNH2 (Homo sapiens), Q12809; dofetilide IC70 present; activation (rescue from dofetilide block), less the hit threshold, % at 10 µM; 310,000 tested, 0.51% active; AID 1511, 2009;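 active = activation above the mean of controls blocked by dofetilide plus 5 SD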;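 also: thallium influx through hERG after potassium depolarization seen as dye fluorescence rise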
KCNK9 block: KCNK9 potassium channel inhibitors, primary screen, HEK293 cells, thallium flux; Potassium channel subfamily K member 9 (Homo sapiens), Q9NPC2; FluxOR thallium flux fluorescence; active compounds read low; B-score at 10 µM; 310,000 tested, 1.2% active;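 active = ratio B-score over 3 SD below the library mean, with starting fluorescence within 5 SD of its mean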;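 also: negative B-score means less thallium flux so channel inhibition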
Target sequence (Q9NPC2 whole entry, looked up): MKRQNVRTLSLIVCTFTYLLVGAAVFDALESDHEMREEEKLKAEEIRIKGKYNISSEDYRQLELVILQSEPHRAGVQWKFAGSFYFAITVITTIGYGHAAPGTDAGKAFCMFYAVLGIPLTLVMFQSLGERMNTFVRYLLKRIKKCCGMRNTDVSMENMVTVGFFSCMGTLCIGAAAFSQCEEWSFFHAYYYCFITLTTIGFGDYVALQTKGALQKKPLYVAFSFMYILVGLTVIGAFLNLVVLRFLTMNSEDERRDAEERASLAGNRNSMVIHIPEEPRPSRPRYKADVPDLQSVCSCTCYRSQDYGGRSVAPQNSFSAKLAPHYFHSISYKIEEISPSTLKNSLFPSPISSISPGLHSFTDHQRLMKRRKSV
KCNK9 block conf: KCNK9 potassium channel inhibitors, confirmation, HEK293 cells, thallium flux, duplicate | FluxOR thallium flux fluorescence | inhibition, % at 10 µM | 4,900 tested, 43% active | AID 492992, 2010 | shares compounds with KCNK9 block;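 active = thallium signal inhibited by more than 5 SD of the compound-free buffer control wells, on both duplicate plates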;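 also: 0% = assay buffer control wells without compound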
Kir21 sel: mouse Kir2.1 channel inhibition, confirmation, selectivity assay for KCNK9 modulator project, cell-based, HEK293, thallium flux; 4,900 tested, 4% active; inhibition, % at 10 µM; Kir2.1 cells, FluxOR thallium flux fluorescence; shares compounds with KCNK9 block;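 active = thallium signal drop more than 5 SD beyond the mean of the no-compound control wells, seen in both duplicate plates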;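 also: signal is fluorescence rise after thallium addition divided by baseline fluorescence; plate controls were assay buffer only for no effect and full block by chlorpromazine control for full effect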
HEK293 Tl ctr: thallium flux in non-induced HEK293 cells, confirmation, counter-screen for KCNK9 inhibitor project, cell-based, second counter screen, non-induced KCNK9-HEK293; shares compounds with KCNK9 block; inhibition, % at 10 µM; AID 492997, 2010; FluxOR thallium flux; 4,900 tested, 40% active;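 active = thallium signal drop beyond 5 SD of the untreated control mean, on both duplicate plates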;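 also: plate controls were buffer only IC0 wells for no effect and SID17386958 at its maximal inhibitory level for full effect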
Starred values were filed as active, the others as inactive; i = inactive; x = no result shown. An excerpt weighted towards active compounds, which were near 3.1% of everything screened.

SMILES | KCNQ1 block | KCNQ1 pot | KCNK3 block | hERG protect | KCNK9 block | KCNK9 block conf | Kir21 sel | HEK293 Tl ctr
Cc1ccccc1/C=C/c1nc2ccccc2c(=O)n1CCc1ccccc1 | i | i | i | -7 | -11* | 24%* | i | 33%*
O=C1/C(=C/c2ccco2)Oc2c1ccc(O)c2CN1CCCCC1 | i | i | i | -37 | i | x | x | x
COc1ccc(-c2noc(CN(C)CCC3CCCCO3)n2)cc1 (stereo not drawn) | i | i | i | -5 | i | i | i | i
O=C1c2ccccc2C2=Nc3ccccc3SC(c3ccc(Cl)cc3)C12 (stereo not drawn) | i | i | i | -12 | -13* | 46%* | i | 34%*
COc1cccc(CNC(=O)c2cc3c(C)nc4ccccc4c3o2)c1 | i | i | i | -14 | i | x | x | x
C[C@@H](c1ccccc1)N1C[C@H]2CCCN2c2cc(Br)ccc2S1(=O)=O | x | x | i | x | x | x | x | x
CN(Cc1cnccn1)Cc1cn(Cc2ccccc2)nc1-c1ccc2c(c1)OCO2 | i | i | i | -16 | i | i | i | i
C=CCn1c(C)cc(C(=O)CSc2nnc(-c3cccc(S(=O)(=O)N(CC)CC)c3)o2)c1C | i | i | i | -1 | i | i | i | i
CC(=O)Nc1ccc(S(=O)(=O)N2CCSC2c2ccco2)cc1 (stereo not drawn) | i | i | i | -10 | i | x | x | x
O=C(O)C1CCN(C(=O)CCN2C(=O)S/C(=C\c3ccccc3)C2=O)CC1 | i | i | i | -3 | i | x | x | x
COc1ccc(S(=O)(=O)NCC(=O)Nc2ccc3c(c2)OCCO3)cc1OC | i | i | i | -4 | i | x | x | x
Cc1cccc(C(=O)Nc2sc(-c3ccccc3)cc2C(=O)O)c1 | i | i | i | -22 | i | i | i | i
COc1ccccc1CNc1cc(CSc2ccc(Cl)cc2)nc(C)n1 | i | i | i | -6 | i | i | 46%* | i
Cc1cc(C)n2c(Nc3ccc4c(c3)OCCO4)c(-c3ccccc3)nc2n1 | i | i | i | -18 | -11* | 39%* | i | 28%*
CCN(CC)c1ccc(/C=N/N2CCN(Cc3ccccc3Cl)CC2)c(O)c1 | i | i | i | -7 | i | x | x | x
CCOC(=O)c1c(NC(=O)CSc2nc3ccccc3s2)sc(C)c1C | i | i | i | -11 | i | i | i | i
COc1ccc(/C=N/NC(=O)c2csc(-n3nc(C)cc3C(F)(F)F)n2)cc1 | i | i | i | -12 | -10* | i | i | 26%*
COc1ccc(C(=O)/C=C/NCc2ccc(C)cc2)cc1 | i | i | i | -7 | i | i | i | i
CN1/C(=C\C(=S)NC(=O)c2ccccc2Cl)C(C)(C)c2ccccc21 | i | i | i | -6 | i | x | x | x
COC(=O)CSc1nc2cc(Cl)ccc2c(=O)n1C1CCCC1 | i | i | i | -16 | i | x | x | x
CC(C)CC1CCCCC1OC(=O)C[N+]1(C)CCCCC1 (stereo not drawn) | i | i | i | -8 | i | x | x | x
S=C(NC1CCCCC1)N1CCOCCOCCN(C(=S)NC2CCCCC2)CCOCCOCC1 | i | i | i | -2 | -12* | 50%* | i | 33%*
CC(/C=N/NC(=O)c1ccncc1)=C\c1ccccc1 | i | i | i | -7 | i | x | x | x
CCCCn1nc(C(=O)O)ccc1=O | i | i | i | -9 | i | x | x | x
O=C(Nc1ccccc1N1CCOCC1)c1cccc2c(Br)cccc12 | i | i | i | -2 | i | i | i | i
SMILES | KCNQ1 block | KCNQ1 pot | KCNK3 block | hERG protect | KCNK9 block | KCNK9 block conf | Kir21 sel | HEK293 Tl ctr
Cc1ccc(NC(=O)CCCC(=O)O)c(-c2nc3ccccc3[nH]c2=O)c1 | i | i | i | -7 | i | x | x | x
CC(=O)Nc1cc(C(F)(F)F)ccc1Oc1cccc(Br)c1 | i | i | i | -10 | i | x | x | x
Cc1cccc(S(=O)C(c2ccccc2)c2ccccc2)c1 (stereo not drawn) | x | x | i | x | x | x | x | x
CCOC(=O)c1c(-c2ccccc2)csc1NC(=O)CSc1nc(C)cc(C)n1 | i | i | i | -10 | i | i | i | i
O=C(NC12CC3CC(CC(C3)C1)C2)c1ccc(-c2ccccc2Cl)o1 | i | i | i | -5 | i | i | i | i
Cc1ccc(C(=O)OCC(=O)Nc2ccccc2)cc1S(=O)(=O)N1CCCCC1 | x | x | i | x | x | x | x | x
COc1ccc(Cl)cc1N(CC(=O)N(C)C)S(=O)(=O)c1ccc(C)c([N+](=O)[O-])c1 | i | i | i | -17 | i | x | x | x
CC(=O)Oc1ccc2c3c(c(=O)oc2c1C)CCCC3 | i | i | i | 0 | i | x | x | x
COc1ccccc1OCCOCCOc1ccc(C)cc1Br | i | i | i | -5 | i | i | i | i
COc1ccc(NC(=O)c2ccc(NC(=O)CN3CCC(C(N)=O)CC3)cc2)cc1 | x | x | i | x | x | x | x | x
COC(=O)c1c(NC(NC(=O)CC(C)C)C(Cl)(Cl)Cl)sc2c1CCC2 (stereo not drawn) | i | i | i | -12 | -9.7* | i | i | 49%*
COc1ccc(CCNC(=O)COC(=O)C23CC4CC(CC(C4)C2)C3)cc1 | i | i | i | -12 | i | x | x | x
CS(=O)(=O)N(CC(=O)Nc1ccc(S(=O)(=O)N2CCOCC2)cc1)c1ccccc1Br | i | i | i | -6 | i | x | x | x
